# Active and inactive are the calls of the source. No cut-off for these calls is given here.
# How the values were obtained:
# [1] = target: T1, Phosphatidylinositol 4,5-bisphosphate 3-kinase catalytic subunit gamma isoform (Homo sapiens, UniProt P48736); test: Inhibition of PI3Kgamma (unknown origin) using PIP2 as substrate after 15 mins in presence of [33P-ATP] by liquid scintillation counting method
# [2] = organism: Homo sapiens; test: Selectivity ratio of Ki for PI3Kbeta (unknown origin) to Ki for PI3Kgamma (unknown origin)
# [3] = organism: Homo sapiens; test: Selectivity ratio of Ki for PI3Kalpha (unknown origin) to Ki for PI3Kgamma (unknown origin)
# [4] = organism: Homo sapiens; test: Selectivity ratio of Ki for PI3Kdelta (unknown origin) to Ki for PI3Kgamma (unknown origin)
# [5] = Clearance in iv dosed rat; type: ADME, organism-based; settings: in vivo
# Outline: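 Rat, dog and monkey PK after dosing; clearance in mL/min/Kg.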
# [6] = Half life in iv dosed rat; type: ADME, organism-based; settings: in vivo
# [7] = target: T1, Phosphatidylinositol 4,5-bisphosphate 3-kinase catalytic subunit gamma isoform; test: Inhibition of PI3Kgamma in human THP1 cells assessed as inhibition of MCP1-induced Akt phosphorylation at […] residue preincubated for 1 hr followed by MCP1 stimulation for 3 mins by FACS analysis; type: cell-based
# Outline: (§1)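 Akt phosphorylation was induced by MCP-1 in THP-1 cells or in splenocytes.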
# [8] = Intrinsic clearance in rat hepatocytes assessed per million cells; type: ADME, cell-based, Hepatocyte; settings: read-out: CLH
# Outline: (§2)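 Intrinsic clearance in rat, dog, monkey and human hepatocytes; units µL/min/M cells.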
# [9] = Lipophilicity, log D of the compound at pH 7.4; type: physicochemical; settings: buffer
# [10] = Intrinsic clearance in human hepatocytes assessed per million cells; type: ADME, cell-based, Hepatocyte; settings: read-out: CLH; outline: as §2
# [11] = system: MDR1; test: Efflux ratio of permeability from basolateral to apical over apical to basolateral side in MDCK cells harboring MDR1; type: ADME, cell-based, Canis lupus familiaris; settings: dog
# Outline: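 MDR1-MDCK monolayers; bidirectional transport. A-B permeability in x10-6 cm/s; efflux taken as the B-A/A-B ratio.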
# [12] = system: Mus musculus; test: Anti-inflammatory activity in MOG (35 to 55 residues)-induced EAE C57BL/6 mouse model assessed as inhibition of development of clinical symptoms at 3 to 30 mg/kg, po bid […]; type: functional, organism-based
# Outline: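 C57BL6 mice immunized with myelin oligodendrocyte glycoprotein in complete Freund's adjuvant containing Mycobacterium tuberculosis. Oral dosing BID at 3, 10 and 30 mg/Kg began at a clinical score of 0.5-1. Vehicle and positive-control groups were run alongside. Read-out: clinical EAE score plotted against time after onset.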
# [13] = target: Phosphatidylinositol-4,5-bisphosphate 3-kinase, catalytic subunit gamma (Rattus norvegicus, UniProt D3ZFJ0); test: Inhibition of PI3Kgamma in rat spleenocytes assessed as inhibition of MCP1-induced Akt phosphorylation at […] residue preincubated for 1 hr followed by MCP1 stimulation for 3 mins by FACS analysis; type: cell-based; outline: as §1
# [14] = system: Mus musculus; test: Anti-inflammatory activity in MOG (35 to 55 residues)-induced EAE C57BL/6 mouse model assessed as inhibition of development of clinical symptoms at 1 mg/kg, po qd measured on day 8 post MOG (35 to 55 residues) immunization; type: functional, organism-based
# T1 sequence (P48736 whole entry, canonical isoform): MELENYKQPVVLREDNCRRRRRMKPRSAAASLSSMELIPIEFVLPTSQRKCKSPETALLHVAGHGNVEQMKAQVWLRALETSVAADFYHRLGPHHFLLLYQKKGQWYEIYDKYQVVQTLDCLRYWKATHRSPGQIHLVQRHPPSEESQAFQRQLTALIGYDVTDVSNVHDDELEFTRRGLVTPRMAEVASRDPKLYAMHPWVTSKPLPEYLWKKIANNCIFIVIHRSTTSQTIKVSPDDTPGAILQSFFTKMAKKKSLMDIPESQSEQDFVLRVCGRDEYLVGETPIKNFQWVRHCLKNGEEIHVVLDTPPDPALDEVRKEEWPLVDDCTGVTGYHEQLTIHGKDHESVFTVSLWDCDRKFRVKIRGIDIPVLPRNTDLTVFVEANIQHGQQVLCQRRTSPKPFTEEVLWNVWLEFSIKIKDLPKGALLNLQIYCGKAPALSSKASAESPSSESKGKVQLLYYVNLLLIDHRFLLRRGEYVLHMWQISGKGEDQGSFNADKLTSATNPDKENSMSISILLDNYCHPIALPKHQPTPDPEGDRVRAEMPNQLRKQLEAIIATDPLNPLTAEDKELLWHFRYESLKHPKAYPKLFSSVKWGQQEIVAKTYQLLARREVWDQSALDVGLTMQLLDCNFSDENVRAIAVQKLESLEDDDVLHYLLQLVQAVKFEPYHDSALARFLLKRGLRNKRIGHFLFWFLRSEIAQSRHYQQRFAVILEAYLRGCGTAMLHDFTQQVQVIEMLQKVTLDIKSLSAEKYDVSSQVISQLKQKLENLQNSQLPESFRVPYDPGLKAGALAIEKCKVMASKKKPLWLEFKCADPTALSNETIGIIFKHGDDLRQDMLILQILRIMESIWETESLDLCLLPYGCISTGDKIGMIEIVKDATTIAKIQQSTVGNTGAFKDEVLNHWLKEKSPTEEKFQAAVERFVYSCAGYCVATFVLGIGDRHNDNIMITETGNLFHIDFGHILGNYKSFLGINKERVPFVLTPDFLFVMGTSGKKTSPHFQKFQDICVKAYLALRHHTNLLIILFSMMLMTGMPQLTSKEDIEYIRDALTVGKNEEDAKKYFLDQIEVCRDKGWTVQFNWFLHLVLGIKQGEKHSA
# Chain of Phosphatidylinositol-4,5-bisphosphate 3-kinase, catalytic subunit gamma (D3ZFJ0 whole entry, the tested form may be a part): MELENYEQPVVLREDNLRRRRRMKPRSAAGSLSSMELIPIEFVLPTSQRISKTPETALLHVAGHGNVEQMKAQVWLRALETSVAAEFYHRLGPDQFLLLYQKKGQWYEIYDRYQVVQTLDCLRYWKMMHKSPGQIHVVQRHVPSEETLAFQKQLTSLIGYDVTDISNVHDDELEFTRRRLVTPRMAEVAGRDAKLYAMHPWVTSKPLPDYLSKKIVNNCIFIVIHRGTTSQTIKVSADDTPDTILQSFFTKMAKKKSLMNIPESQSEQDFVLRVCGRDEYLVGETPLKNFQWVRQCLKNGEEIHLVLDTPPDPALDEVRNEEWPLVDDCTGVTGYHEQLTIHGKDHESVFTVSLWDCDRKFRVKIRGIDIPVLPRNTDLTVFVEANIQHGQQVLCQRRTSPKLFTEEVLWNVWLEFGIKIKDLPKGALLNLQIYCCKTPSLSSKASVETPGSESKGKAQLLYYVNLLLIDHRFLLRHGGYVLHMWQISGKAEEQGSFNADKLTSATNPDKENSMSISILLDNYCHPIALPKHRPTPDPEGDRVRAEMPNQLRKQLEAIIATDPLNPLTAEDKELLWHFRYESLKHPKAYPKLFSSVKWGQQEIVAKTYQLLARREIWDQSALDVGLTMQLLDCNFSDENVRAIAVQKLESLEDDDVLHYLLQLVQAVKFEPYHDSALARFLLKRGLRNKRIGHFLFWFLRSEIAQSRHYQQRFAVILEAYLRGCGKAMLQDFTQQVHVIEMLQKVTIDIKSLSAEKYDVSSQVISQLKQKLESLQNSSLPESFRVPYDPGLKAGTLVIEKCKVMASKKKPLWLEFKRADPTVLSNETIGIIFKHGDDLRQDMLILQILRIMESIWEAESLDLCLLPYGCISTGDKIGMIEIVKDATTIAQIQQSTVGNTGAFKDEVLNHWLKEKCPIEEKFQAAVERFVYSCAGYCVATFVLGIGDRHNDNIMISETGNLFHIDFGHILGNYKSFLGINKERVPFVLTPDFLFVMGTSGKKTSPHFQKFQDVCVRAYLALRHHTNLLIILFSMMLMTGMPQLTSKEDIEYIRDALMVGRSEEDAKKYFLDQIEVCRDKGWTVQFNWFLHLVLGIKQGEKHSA
Structure (SMILES),Ki [1],Ratio Ki [2],Ratio Ki [3],Ratio Ki [4],further results
COc1cc(-c2ccc3c(n2)CN(c2cnn(CCC#N)c2)C3=O)cnc1OC,20 nM,10,11,4,
COc1cc(-c2ccc3c(c2)CN(c2cnn(CC#N)c2)C3=O)cnc1OC,6 nM,27,51,17,clearance [5]: 56 mL/min/kg
COc1cc(-c2ccc3c(n2)CN(c2cnn(C(C)(C)C#N)c2)C3=O)cnc1OC,28 nM,25,15,10,
C#CCn1cc(N2Cc3nc(-c4cnc(OC)c(OC)c4)ccc3C2=O)cn1,9 nM,25,11,12,
COc1cc(-c2ccc3c(n2)C(C)(C)N(c2cnn(CC(F)(F)F)c2)C3=O)cnc1OC,11 nM,12,33,10,half-life [6]: 6.6 h; IC50 [7]: 340 nM; clearance [5]: 6.3 mL/min/kg
COc1ccc(-c2ccc3c(c2)CN(c2cccc(CC#N)c2)C3=O)cc1OC,160 nM,> 25,> 25,7,hepatocyte CLint [8]: 111 µL/min/1e6 cells; logD [9]: 4.1; clearance [5]: 116 mL/min/kg; hepatocyte CLint [10]: 26 µL/min/1e6 cells
COc1cc(-c2ccc3c(n2)CN(c2cnn(C)c2)C3=O)cnc1OC,60 nM,9,5,3,efflux ratio [11]: 2.5
COc1cc(-c2ccc3c(n2)CN(c2cn[nH]c2)C3=O)cnc1OC,11 nM,32,34,42,
CCn1cc(N2Cc3nc(-c4cnc(OC)c(OC)c4)ccc3C2=O)cn1,8 nM,39,25,14,
COc1cc(-c2ccc3c(n2)CN(c2cnn(CC(F)F)c2)C3=O)cnc1OC,9 nM,12,22,5,
COc1cc(-c2ccc3c(n2)[C@@H](C)N(c2cnn(CC(F)(F)F)c2)C3=O)cnc1OC,,,,,Activity [12]: Active; IC50 [13]: 210 nM
COc1cc(-c2ccc3c(n2)CN(c2cnn(CC#N)c2)C3=O)cnc1OC,3 to 4 nM,,,,
COc1cc(-c2ccc3c(c2)CN(c2cccc(CC#N)c2)C3=O)cnc1OC,35 nM,11,40,16,hepatocyte CLint [8]: 88 µL/min/1e6 cells; clearance [5]: 160 mL/min/kg; hepatocyte CLint [10]: 30 µL/min/1e6 cells
COc1cc(-c2ccc3c(n2)CN(c2cnn(CC(F)(F)F)c2)C3=O)cnc1OC,4 nM,,,,IC50 [7]: 280 nM
CCCCCCCCc1ccc(CCC(N)(CO)CO)cc1,,,,,Activity [14]: Active
